# This is a sample that favours compounds with a hit; in the whole collection about 1.8% have one here.
# NPY-Y1 PAM-ag = potentiators or agonists of human neuropeptide Y receptor Y1. P25929. NPY-Y1 expressing cells, potentiator/agonist activation. activation, % at 3.6 µM. 220,000 tested, 0.37% active. AID 1304; in the data active means activation above about 33%, passing the limit was not always enough;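 further: cells stimulated with NPY at EC10 then isoproterenol at EC100; 0% = low agonist plus stimulus and 100% = saturating agonist plus stimulus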
# NPY Y2 blocker = NPY-Y2 (human) receptor antagonism; P49146; NPY-Y2 expressing cells, antagonist mode; inhibition, % at 2.7 µM; 140,000 tested, 0.99% active;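 further: 0% = vehicle with agonist challenge and 100% = reference antagonist with challenge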
# Target sequence (P49146 whole entry, looked up): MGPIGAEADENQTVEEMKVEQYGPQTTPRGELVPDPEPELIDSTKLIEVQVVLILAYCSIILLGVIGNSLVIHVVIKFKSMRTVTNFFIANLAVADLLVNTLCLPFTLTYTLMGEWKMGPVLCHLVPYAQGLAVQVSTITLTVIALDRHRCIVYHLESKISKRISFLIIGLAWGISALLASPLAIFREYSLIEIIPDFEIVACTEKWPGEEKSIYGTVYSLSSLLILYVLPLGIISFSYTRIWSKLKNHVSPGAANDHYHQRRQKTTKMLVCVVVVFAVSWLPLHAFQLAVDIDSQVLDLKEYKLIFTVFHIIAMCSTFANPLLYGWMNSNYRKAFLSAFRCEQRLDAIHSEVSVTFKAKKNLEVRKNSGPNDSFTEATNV
# NPY Y1 blocker = blocks the human neuropeptide Y Y1 receptor | inhibition, % at 3.6 µM | HEK293-CNG Y1 cells, membrane potential fluorescence; NPY at EC95, then isoproterenol | P25929 | 200,000 tested, 1% active;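 active means inhibition above the campaign mean inhibition of all tested compounds plus 3 SD, cut at about 20% in these data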;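 further: 0% = DMSO wells given NPY plus isoproterenol and 100% = isoproterenol alone without NPY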
#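 System: HEK293 cells with Y1 receptor plus CNG channel / Probe or stimulus: NPY 25 nM then isoproterenol 1 µM plus Ro 20-1724 25 µM / Compound: one concentration, 3.6 µM, in 0.4% DMSO / Schedule: compound incubation 1 h at room temperature, readout 45 min post-stimulation / Measured by: membrane potential fluorescence / Read-out: % inhibition of NPY effect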
# NPY-Y2 PAM-ag = potentiates or activates human NPY-Y2 receptor | P49146 | cells expressing NPY-Y2, potentiator/agonist read-out | activation, % at 3.6 µM | 220,000 tested, 0.45% active | AID 1359; in the data active means activation above about 27%;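 further: cells stimulated with NPY near EC25 plus isoproterenol at EC100; 0% = vehicle plus submaximal agonist and 100% = vehicle plus saturating agonist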
# NPY1 antag conf = confirmation of human neuropeptide Y receptor Y1 antagonists. shares compounds with NPY Y1 blocker. HEK293-CNG NPY-Y1, membrane potential fluorescence, cAMP; NPY challenge against isoproterenol-raised cAMP. inhibition, % at 3.6 µM. 1,200 tested, 21% active. AID 1254; in the data active means inhibition above about 20%;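 further: 0% = vehicle with agonist plus stimulus and 100% = stimulus alone without agonist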
# NPY-Y2 antag ct = human NPY-Y2 antagonism in NPY-Y1 counter-screen; shares compounds with NPY Y1 blocker; HEK293 NPY-Y2 CNG membrane potential fluorescence; cells given NPY, then isoproterenol; inhibition, % at 3.6 µM; 1,200 tested, 28% active; AID 1255;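 further: 0% = DMSO with agonist challenge and 100% = reference antagonist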
# Numbers without * were called inactive; nt = no result given. Unless noted, no stated cut-off is given here; in the data, active means inhibition above about 17%; inactive means the rest.
SMILES,NPY-Y1 PAM-ag,NPY Y2 blocker,NPY Y1 blocker,NPY-Y2 PAM-ag,NPY1 antag conf,NPY-Y2 antag ct
CC(C)[C@H](Nc1ccc(C(F)(F)F)cc1[N+](=O)[O-])C(=O)O,-16,nt,nt,-12,nt,nt
Cc1cccc(-c2noc(-c3ccccc3C(=O)NCC3CCCO3)n2)c1 (stereo not given),-5,1,12,-14,nt,nt
Cc1cc(C)n(NC(=S)NC2CCCC2)c(=O)c1C#N,6,nt,nt,15,nt,nt
CCOc1ccc(-c2nc(CN3CCCCC3CCn3cccn3)c(C)o2)cc1 (stereo not given),-6,nt,nt,-23,nt,nt
COc1ccccc1N(CC(=O)NC1CCCC1)C(=O)c1oc(C(C)(C)C)cc1C,16,nt,28*,-14,22*,8
COc1ccc(-c2cc(N)n(S(=O)(=O)c3ccc(F)cc3)n2)cc1OC,19,1,5,21,nt,nt
Cc1ccc(Cl)cc1N1CCN(C(c2ccc(C#N)cc2)c2nnnn2C2CCCC2)CC1 (stereo not given),-12,14,27*,-18,18,13
Cc1cc(C)cc(OCc2nnc(SCC(=O)N3CCN(c4ccccc4)CC3)o2)c1,-22,6,21*,-9,13,17
Cc1ccc2c(CSc3nnc4ccccn34)cc(=O)oc2c1C,10,4,0,-8,nt,nt
c1ccc(-c2cc3c(-n4cccc4)ncnc3o2)cc1,-9,10,21*,-23,4,8
Cc1nn(C)c(C(=O)Nc2ccc(Cn3cccn3)cc2)c1[N+](=O)[O-],10,0,25*,-11,-1,0
CSc1nsc(SCC(=O)N2CCN(c3ccccc3)CC2)n1,-45,14,29*,-35,12,7
Oc1ccccc1CNCCCNCc1ccccc1O,-70,10,30*,-16,12,17
Cc1cc(C)n2ncc(C(=O)NC3CCCCC3)c2n1,9,nt,3,3,nt,nt
O=C(NC1CCCc2ccccc21)c1cccc(S(=O)(=O)N2CCOCC2)c1 (stereo not given),-6,nt,7,-11,nt,nt
COc1ccc(C(CC(=O)O)NC(=O)c2sc3ccccc3c2Cl)cc1 (stereo not given),-72,11,22*,-16,12,12
N#Cc1ccc(CSc2nnc(-c3ccccc3)n2Cc2ccco2)cc1,7,16,33*,-17,5,4
Cc1cc(C)cc(N(C(C)C(=O)NCc2ccc3c(c2)OCO3)S(C)(=O)=O)c1 (stereo not given),23,nt,-6,4,nt,nt
Cc1nn(C)cc1C(C)NC(=O)c1cc(COc2c(F)cccc2F)on1 (stereo not given),-6,nt,-3,-29,nt,nt
O=C(c1ccco1)N(CCC(c1ccccc1)c1ccco1)Cc1ccc(F)cc1 (stereo not given),-21,6,25*,-44,13,13
COc1ccc(-c2csc(C3=C(O)CN(C(C)C)C3=N)n2)cc1OC,-4,nt,-3,4,nt,nt
COc1ccc2c(OC)cc(=O)n(C)c2c1,-4,0,4,6,nt,nt
CCCCc1nc2ccccc2c(NC(=O)CNC(C)(C)C)c1CCC,-9,-1,4,2,nt,nt
CSc1nc(-c2ccc(N(C)C)cc2)c(C#N)c(=O)n1C,16,nt,1,-6,nt,nt
Cc1c2c(nc3c(C(=O)NC4CCCCC4C)cnn13)CCCC2 (stereo not given),-22,8,20*,-12,13,22*
SMILES,NPY-Y1 PAM-ag,NPY Y2 blocker,NPY Y1 blocker,NPY-Y2 PAM-ag,NPY1 antag conf,NPY-Y2 antag ct
O=C(COC(=O)/C=C/c1ccccc1)Nc1ccccc1Br,-30,12,4,-10,nt,nt
CC(C)CCn1cnc2c(oc3nc4c(cc32)CCCC4)c1=O,-8,nt,nt,5,nt,nt
Cc1ccc(C(=O)c2c(NC(=O)c3ccccc3C)sc(C)c2C)cc1,-66,3,23*,-31,17,36*
CCOC(=O)c1c(C)n(-c2ccc(C)cc2)c2ccc(OCC(O)CN3CCN(C)CC3)cc12 (stereo not given),-57,nt,47*,-47,25*,47*
Clc1ccc(CN2CCCCCCC2)cc1Cl,-15,7,22*,-29,4,5
CC1Cc2ccccc2N1C(=O)c1cc2sccc2n1Cc1ccc(F)cc1 (stereo not given),-39,11,20*,-12,8,15
CCOc1ccc(NC(=O)NNC(=O)c2ccc(CC)s2)cc1,5,nt,0,-13,nt,nt
COc1ccccc1NC(=O)COC(=O)/C=C/c1ccc2c(c1)OCO2,-29,nt,27*,-49,11,7
O=C(CCCN1C(=O)c2cccnc2C1=O)Nc1ccc(Br)cc1,1,nt,1,4,nt,nt
CCOC(=O)N1CCN(CC(O)COc2ccccc2C(C)CC)CC1 (stereo not given),-9,2,0,3,nt,nt
Cc1cc(C)c(CN2CCC(CO)(CCOc3ccccc3)CC2)cc1C,-36,nt,30*,-35,9,23*
N=c1n(CCN2CCOCC2)c2ccccc2n1CC(=O)c1ccc(Cl)c(Cl)c1,-5,7,16,-5,nt,nt
C#CCNC(=O)C1=C[C@@H](c2coc3ccccc3c2=O)C[C@@H](OCc2ccc(CO)cc2)O1,2,nt,6,-1,nt,nt
Cc1ccccc1OCc1n(CC(=O)OC2CC(C)CCC2C(C)C)c2ccccc2[n+]1C (stereo not given),-35,nt,29*,-17,36*,42*
COc1cccc(-c2c3c([nH]c(=O)c2C#N)CCc2cc(OC)ccc2-3)c1,-9,nt,nt,13,nt,nt
O=C(c1cnn2c(C(F)(F)F)cc(-c3ccco3)nc12)N1CCCCCC1,-19,5,1,-28,nt,nt
COc1ccc(N(C)S(=O)(=O)c2cccc(C(=O)NC3CCCC3)c2)cc1,-4,nt,20,-27,nt,nt
O=C(NC1CCCCC1)C(c1ccc(O)cc1)N(CC1CCCO1)C(=O)C1COc2ccccc2O1 (stereo not given),-21,9,14,-8,nt,nt
CCCCCCCC[n+]1cccc2c3ccccc3ccc21,-18,nt,51*,-6,43*,26*
Cc1cc(C(C)(C)C)oc1C(=O)N(CC(=O)NC1CCCC1)c1ccc(F)cc1,-4,15,27*,0,6,6
CS(=O)(=O)CCC(C(=O)OCC(=O)c1ccc(Cl)cc1)N1C(=O)c2ccccc2C1=O (stereo not given),-3,3,-3,-4,nt,nt
Cc1cccn2c(CN[C@@H]3CCCC[C@H]3c3ccccc3)c(C(=O)N3CCOCC3)nc12,8,nt,26*,-6,10,5
Cc1ccc(-n2nc(C)c3c2OC(N)=C(C#N)C3c2ccncc2)cc1 (stereo not given),27,0,24*,10,-2,11
CCC(c1nnnn1C(C)(C)C)N1CCN(c2cc(Cl)ccc2C)CC1 (stereo not given),-18,11,25*,-24,14,14
O=C(NCc1ccco1)C(c1ccccc1)N(C(=O)Cc1cccs1)c1ccccc1F (stereo not given),7,13,22*,-1,2,3
CCN1CCN(C(=O)CCc2nnc(CCCCc3ccccc3)o2)[C@@H](C)C1=O,5,nt,0,-3,nt,nt
CS(=O)(=O)N1CCN(c2ccc(NC(=O)c3ccccc3)cc2)CC1,-8,nt,1,-8,nt,nt

# Compound activity from PubChem.
